Test results reported in PubChem BioAssay AID602189 (Broad Institute, 2012).
Records with an inconclusive call do not appear. Activity calls are given as the source filed them.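 Rule for the calls: active = signal drop in every repeat run, with half-maximal concentration at most twice the top valid concentration; inconclusive = the separate test runs give conflicting calls; inactive = inactive in every test run.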

System: not listed separately
Experiment: C. albicans CaCi-17 growth inhibition, confirmation, clinical isolate, Alamar Blue, dry powder (AID 602189)
Settings: C. albicans CaCi-17 growth, Alamar Blue fluorescence, 48 h; at 26 µM (top of the series)
Outline: (§1)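 Assay system: fluconazole-resistant clinical isolate CaCi-17, whole fungal cells; medium: MOPS-buffered RPMI 1640 with uridine and glucose; times: 48 h at 37 °C, unshaken; technique: Alamar Blue fluorescence, 1:40 in PBS, read after 2 h; read-out: growth inhibition, shown by reduced Alamar Blue fluorescence; control set: amphotericin B at 10 µM as positive control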

Row | Compound | activity change, negative = inhibition
1 | C=CCNC(=S)N/N=C(\C)c1ccccn1 | -32.2% (inactive)
2 | O=C(Nc1nc(-c2ccccn2)cs1)c1ccccc1 | 57.1% (inactive)
3 | O=C(Nc1nc(-c2ccccc2)cs1)c1ccc(Br)s1 | -6.92% (inactive)
4 | NC(=O)c1cccc(C(=O)Nc2nc(-c3ccc4c(c3)CCCC4)cs2)c1 | 21.1% (inactive)
5 | O=C(Nc1nc(-c2ccc3c(c2)CCCC3)cs1)c1ccccc1 | -2.83% (inactive)
6 | Cc1ccc(C(=O)Nc2nnc(-c3ccccc3)o2)cc1C | -7.38% (inactive)
7 | CCOC(=O)N1C(=O)C2(CCCCC2)N(c2ccc(C)cc2)C1=S | -10.2% (inactive)

System: C. albicans CaCi-17 growth, Alamar Blue fluorescence, 48 h
Experiment: as above
Settings: not given
Outline: as §1

Row | Compound | AC50 [µM]
8 | O=C(Nc1nc(-c2ccccn2)cs1)c1ccc(Cl)s1 | 10.5
9 | Oc1c(C(c2ccccc2Cl)N2CCCCC2)ccc2cccnc12 (stereo not drawn) | 11.7
10 | O=C(Nc1nnc(-c2ccc3c(c2)CCCC3)o1)c1ccccc1 | 25.9
11 | O=C(Nc1nnc(-c2ccc3c(c2)CCCC3)o1)c1ccc(Cl)cc1Cl | 17.3
12 | O=C(NNC(=S)Nc1ccc(Cl)c(Cl)c1)c1ccccn1 | 1.86
13 | C/C(=N\NC(=O)c1cc2ccccc2cc1O)c1ccccn1 | 5.54
14 | Oc1c(C(c2ccc(Cl)cc2)N2CCCC2)ccc2cccnc12 (stereo not drawn) | 8.73
15 | Oc1c(CN2CCc3ccccc3C2)cc(Cl)c2cccnc12 | 5.46
16 | CN1CCN(C(c2ccc(C(F)(F)F)cc2)c2ccc3cccnc3c2O)CC1 (stereo not drawn) | 7.72
17 | O=C(Oc1c(Cl)cc(Cl)c2cccnc12)c1ccco1 | 1.5
18 | O=C(Nc1nc(-c2ccccn2)cs1)c1ccc(Br)s1 | 4.94
